The source made the active and inactive calls. The calls are words filed in the database; no cut-off is given here.
Legend:
[1] = Drug level in monkey hepatocytes treated with [3H]-labeled N-(4-Amino-3,4-dioxo-1-phenylbutan-2-yl)-2-(3-(4-fluorophenyl)-1H-pyrazol-1-yl)nicotinamide assesseed as cytosolic carbonyl reductase-mediated compound formation; format: ADME, cell-based, Macaca mulatta; conditions: rhesus monkey
[2] = Drug level in monkey blood treated with [3H]-labeled N-(4-Amino-3,4-dioxo-1-phenylbutan-2-yl)-2-(3-(4-fluorophenyl)-1H-pyrazol-1-yl)nicotinamide assesseed as cytosolic carbonyl reductase-mediated compound formation; format: ADME, Macaca mulatta; conditions: rhesus monkey, cytosol
[3] = target: T1, Carbonyl reductase [NADPH] 1 (Homo sapiens, UniProt P16152); assay: Drug level in human blood treated with [3H]-labeled N-(4-Amino-3,4-dioxo-1-phenylbutan-2-yl)-2-(3-(4-fluorophenyl)-1H-pyrazol-1-yl)nicotinamide assesseed as cytosolic carbonyl reductase-mediated compound formation; format: ADME; conditions: cytosol
T1 sequence (P16152 whole entry): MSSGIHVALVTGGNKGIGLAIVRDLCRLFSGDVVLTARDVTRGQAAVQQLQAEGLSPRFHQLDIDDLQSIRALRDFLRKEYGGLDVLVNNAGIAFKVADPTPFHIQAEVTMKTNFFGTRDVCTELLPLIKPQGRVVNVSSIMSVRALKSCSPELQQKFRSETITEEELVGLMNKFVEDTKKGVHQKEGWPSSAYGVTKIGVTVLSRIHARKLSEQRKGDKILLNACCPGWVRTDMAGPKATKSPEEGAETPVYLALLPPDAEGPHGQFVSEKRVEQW

[4] = target: T1, Carbonyl reductase [NADPH] 1; assay: Drug level in human hepatocytes treated with [3H]-labeled N-(4-Amino-3,4-dioxo-1-phenylbutan-2-yl)-2-(3-(4-fluorophenyl)-1H-pyrazol-1-yl)nicotinamide assesseed as cytosolic carbonyl reductase-mediated compound formation; format: ADME, cell-based
[5] = Thiol reactivity using recombinant human full length 13C-labeled La antigen (100 to 324 residues) expressed in Escherichia coli BL21(DE3) by ALARM NMR
[6] = target: T2, Calpain-1 catalytic subunit (Rattus norvegicus, UniProt P97571); assay: (§1) Inhibition of calpain-1 in rat hippocampal slices assessed as prevention of NMDA-induced spectrin cleavage preincubated for 30 mins followed by NMDA addition measured after 5 hrs by Western blot analysis
T2 sequence (P97571 whole entry): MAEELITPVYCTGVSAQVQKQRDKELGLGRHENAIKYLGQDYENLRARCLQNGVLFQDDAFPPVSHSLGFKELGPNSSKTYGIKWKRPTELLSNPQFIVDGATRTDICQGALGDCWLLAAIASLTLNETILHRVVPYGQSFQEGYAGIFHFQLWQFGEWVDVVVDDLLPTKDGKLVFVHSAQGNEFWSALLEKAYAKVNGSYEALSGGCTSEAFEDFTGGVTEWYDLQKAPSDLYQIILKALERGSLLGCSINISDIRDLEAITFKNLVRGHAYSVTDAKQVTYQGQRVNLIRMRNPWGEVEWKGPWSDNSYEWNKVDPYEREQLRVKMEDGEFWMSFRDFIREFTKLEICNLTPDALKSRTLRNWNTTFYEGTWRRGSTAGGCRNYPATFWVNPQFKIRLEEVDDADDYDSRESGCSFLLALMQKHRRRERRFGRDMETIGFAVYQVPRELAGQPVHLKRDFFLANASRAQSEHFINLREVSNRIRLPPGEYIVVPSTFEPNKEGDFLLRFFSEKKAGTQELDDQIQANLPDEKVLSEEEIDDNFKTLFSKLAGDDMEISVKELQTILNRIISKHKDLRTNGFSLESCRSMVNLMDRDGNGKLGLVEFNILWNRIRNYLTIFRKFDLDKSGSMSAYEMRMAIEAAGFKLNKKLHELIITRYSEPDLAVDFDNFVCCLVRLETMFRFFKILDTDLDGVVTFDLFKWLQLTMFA
Summary of the method: (§2)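 Organotypic rat hippocampal slice cultures kept 6–8 days in 2% serum medium; 30 min inhibitor pre-incubation, then 10 µM NMDA for 5 h at 34°C, 5% CO2. Slices lysed; 150/145 kDa spectrin breakdown products quantified by densitometric Western blot with anti-spectrin alpha chain antibody.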

[7] = organism: Homo sapiens; assay: Selectivity ratio of Ki for recombinant human cathepsin S expressed in Escherichia coli to Ki for human erythrocytes calpain-1
Summary of the method: (§3)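 Ki ratios from kinetic fluorescence assays. Cathepsins B (0.25 nM), L (1 nM), K (3 nM) and S (0.5 nM) in MES buffer at pH 6.0. All at room temperature; Ki by Cheng-Prusoff.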

[8] = target: T3, Calpain-1 catalytic subunit (Homo sapiens, UniProt P07384); assay: Inhibition of human erythrocytes calpain-1 using Suc-Leu-Tyr-AMC as substrate by kinetic fluorescence assay; conditions: read-out: Ki
T3 sequence (P07384 whole entry): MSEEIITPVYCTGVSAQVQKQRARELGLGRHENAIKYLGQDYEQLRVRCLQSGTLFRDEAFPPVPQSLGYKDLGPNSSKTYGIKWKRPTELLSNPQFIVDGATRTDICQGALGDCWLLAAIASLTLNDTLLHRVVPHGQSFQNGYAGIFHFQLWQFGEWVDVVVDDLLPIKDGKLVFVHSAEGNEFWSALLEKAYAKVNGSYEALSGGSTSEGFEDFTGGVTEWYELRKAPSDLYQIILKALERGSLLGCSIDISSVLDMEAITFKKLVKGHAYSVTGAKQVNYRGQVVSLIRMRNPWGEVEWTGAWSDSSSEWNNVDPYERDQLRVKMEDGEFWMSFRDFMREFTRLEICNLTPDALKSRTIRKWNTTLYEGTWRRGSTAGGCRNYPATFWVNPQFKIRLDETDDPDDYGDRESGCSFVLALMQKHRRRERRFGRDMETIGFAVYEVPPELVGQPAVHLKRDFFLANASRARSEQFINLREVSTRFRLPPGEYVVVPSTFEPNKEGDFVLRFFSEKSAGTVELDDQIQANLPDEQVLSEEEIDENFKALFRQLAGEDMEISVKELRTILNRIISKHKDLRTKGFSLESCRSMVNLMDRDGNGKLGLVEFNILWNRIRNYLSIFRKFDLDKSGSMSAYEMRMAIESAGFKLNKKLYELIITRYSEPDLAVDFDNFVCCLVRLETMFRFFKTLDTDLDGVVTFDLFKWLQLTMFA

[9] = Selectivity ratio of Ki for human liver cathepsin L to Ki for human erythrocytes calpain-1
[10] = organism: Homo sapiens; assay: Selectivity ratio of Ki for recombinant human procathepsin K expressed in Escherichia coli to Ki for human erythrocytes calpain-1; summary of the method: as §3
[11] = Selectivity ratio of Ki for human liver cathepsin B to Ki for human erythrocytes calpain-1
[12] = target: T4, Calpain-1 catalytic subunit (Homo sapiens) (UniProt P07384); assay: Inhibition of human erythrocytes calpain-1 using Suc-Leu-Tyr-AMC as substrate in presence of up to 10 mM glutathione by kinetic fluorescence assay
T4 sequence (whole entry): T3 sequence (P07384 whole entry)

[13] = target: Cathepsin S (Homo sapiens, UniProt P25774); assay: Inhibition of human cathepsin S expressed in Escherichia coli using Z-Val-Val-Arg-AMC as substrate by kinetic fluorescence assay
[14] = Inhibition of human liver cathepsin L using Z-Phe-Arg-AMC as substrate by kinetic fluorescence assay
[15] = target: T5, Calpain-1 catalytic subunit (Rattus norvegicus) (UniProt P97571); assay: as §1; summary of the method: as §2
T5 sequence (whole entry): T2 sequence (P97571 whole entry)

[16] = target: T5, Calpain-1 catalytic subunit (Rattus norvegicus); assay: Inhibition of calpain-1 in rat hippocampal slices assessed as prevention of NMDA-induced tau cleavage preincubated for 30 mins followed by NMDA addition measured after 5 hrs by Western blot analysis
Summary of the method: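 Same slice protocol: rat hippocampal organotypic cultures, 30 min inhibitor pre-incubation, 10 µM NMDA for 5 h at 34°C, 5% CO2; lysates probed by densitometric Western blot for the 17 kDa tau cleavage fragment using anti-Tau 1 antibody.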

[17] = system: Rattus norvegicus; assay: Neuroprotective activity in Fisher rat assessed as effect on latency in rapid eye movement at 1 mg/kg administered via oral gavage measured for 8 hrs at the beginning of 12 hr light period by EEG analysis relative to control; format: functional
Summary of the method: (§4)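 Male Fisher rats (250–330 g) fitted with frontal/occipital EEG electrodes under ketamine/pentobarbital. Dosed by gavage in Cremophor EL/Capmul PG8 (20:80) just before recording. EEG recorded for 8 h from the start of the light period, without food or water. Crossover design with alternate treatment one week later; each animal served as its own control. Results as % of vehicle.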

[18] = target: T5, Calpain-1 catalytic subunit (Rattus norvegicus); assay: Inhibition of calpain-1 in rat hippocampal slices assessed as prevention of amyloid beta(1-42) globulomer-induced synaptic deficits at 10 nM co-administered with amyloid beta(1-42) globulomer […] by Schaffer collateral analysis; conditions: in the assay text read “after 1 day” for “after 1 hr”
Summary of the method: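 Hippocampal slices from 9–10-day-old Wistar rats cultured 15–18 days; 82 nM Aβ1-42 globulomer added to medium 1 day before recording, with compound co-applied; vehicle-only group included. Slices moved to interface chamber perfused with aCSF ≥1 h before recording; input/output after Schaffer collateral stimulation; 2-way repeated-measures ANOVA, Holm-Sidak.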

[19] = system: Rattus norvegicus; assay: Neuroprotective activity in sc dosed Sprague-Dawley rat assessed as increase in microdialysate acetylcholine levels in medial prefrontal cortex measured every 20 mins by HPLC analysis; format: functional, organism-based
Summary of the method: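 Male Sprague-Dawley rats (290–320 g) implanted with medial prefrontal cortex microdialysis probes. Perfusion with Ringer solution containing 1 µM neostigmine at 1.5 µL/min. Twenty-minute fractions collected, six before and six after 1, 3 or 10 mg/kg s.c. (ethanol/PEG400/water vehicle). Acetylcholine measured by HPLC with an enzyme reactor and electrochemical detection, expressed as % of baseline.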

[20] = system: Rattus norvegicus; assay: Neuroprotective activity in Wistar rat assessed as protection against scopolamine-induced cognitive impairment at 1 to 3 mg/kg, sc administered prior to scopolamine induction measured after 24 hrs; format: functional, organism-based
Summary of the method: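 Scopolamine 0.1 mg/kg s.c., with test compound given s.c. beforehand in ethanol/PEG400/water (20:30:50). Single step-through passive avoidance training: 2 min habituation in the lit compartment, then a 0.5 mA, 2 s footshock on entering the dark side. Latency to enter the dark compartment measured 24 h later; n=14–47/group.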

[21] = system: Rattus norvegicus; assay: Neuroprotective activity in Fisher rat assessed as effect on latency in rapid eye movement at 10 mg/kg administered via oral gavage measured for 8 hrs at the beginning of 12 hr light period by EEG analysis relative to control; format: functional; summary of the method: as §4
[22] = system: Rattus norvegicus; assay: Neuroprotective activity in Fisher rat assessed as effect on rapid eye movement sleep pattern administered via oral gavage measured after 8 hrs at the beginning of 12 hr light period by EEG analysis; format: functional; summary of the method: as §4
[23] = system: Rattus norvegicus; assay: Neuroprotective activity in Fisher rat assessed as effect on latency in rapid eye movement at 3 mg/kg administered via oral gavage measured for 8 hrs at the beginning of 12 hr light period by EEG analysis relative to control; format: functional; summary of the method: as §4
[24] = system: Rattus norvegicus; assay: Neuroprotective activity in Fisher rat assessed as effect on rapid eye movement time at 3 mg/kg administered via oral gavage measured after 8 hrs at the beginning of 12 hr light period by EEG analysis relative to control; format: functional; summary of the method: as §4
[25] = system: Rattus norvegicus; assay: Neuroprotective activity in Fisher rat assessed as effect on rapid eye movement time at 10 mg/kg administered via oral gavage measured after 8 hrs at the beginning of 12 hr light period by EEG analysis relative to control; format: functional; summary of the method: as §4

Cathepsin S, sequence (P25774 whole entry): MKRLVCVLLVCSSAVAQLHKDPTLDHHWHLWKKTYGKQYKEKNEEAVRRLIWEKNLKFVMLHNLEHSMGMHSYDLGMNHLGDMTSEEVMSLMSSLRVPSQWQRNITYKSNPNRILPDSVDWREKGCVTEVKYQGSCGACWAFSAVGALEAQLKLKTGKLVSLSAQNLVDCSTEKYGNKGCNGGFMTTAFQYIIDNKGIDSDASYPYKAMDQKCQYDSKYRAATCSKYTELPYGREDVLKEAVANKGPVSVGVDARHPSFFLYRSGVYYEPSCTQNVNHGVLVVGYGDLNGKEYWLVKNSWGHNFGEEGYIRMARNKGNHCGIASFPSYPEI

Compound | Thiol reactivity [5] | IC50 [6] | Ratio Ki [7] | Ki [8] | Ratio Ki [9] | Ratio Ki [10] | Ratio Ki [11] | inhibition [12] | Ki [13] | Ki [14] | fIC50 [15] | also measured
NC(=O)C(O)C(Cc1ccccc1)NC(=O)c1cccnc1-n1ccc(-c2ccc(F)cc2)n1 (configuration not stated) |  |  |  |  |  |  |  |  |  |  |  | Drug metabolism [1]: Metabolite_Detected; Drug metabolism [2]: Metabolite_Detected; Drug metabolism [3]: Metabolite_Detected; Drug metabolism [4]: Metabolite_Detected
CCN(CC)Cc1ccc(-c2ccn(-c3ncccc3C(=O)NC(Cc3ccccc3)C(=O)C(N)=O)n2)cc1 (configuration not stated) | Metabolite not detected | > 10000 nM | 69 | 100 nM | 3 | < 1 | <1 | Active |  |  |  | 
NC(=O)C(=O)C(Cc1ccccc1)NC(=O)c1cccnc1N1CCN(c2ccccc2)CC1 (configuration not stated) |  |  |  | 250 nM |  |  |  |  | 7260 nM | 491 nM |  | 
NC(=O)C(=O)C(Cc1ccccc1)NC(=O)c1cccnc1-n1cc2ccccc2n1 (configuration not stated) | Metabolite not detected | 3200 nM | 51 | 46 nM | 124 | 6 | 6 | Active |  |  | 288 nM | 
CCN(CC)Cc1ccc(/C=C/c2ncccc2C(=O)NC(Cc2ccccc2)C(=O)C(N)=O)cc1 (configuration not stated) |  |  |  | 109 nM |  |  |  |  | > 10000 nM | 204 nM |  | 
NC(=O)C(=O)C(Cc1ccccc1)NC(=O)c1cccnc1-n1ccc(-c2ccc(F)cc2)n1 (configuration not stated) |  | 591 nM |  | 34 nM |  |  |  | Active |  |  | 41 nM | fIC50 [16]: 46 nM; Activity [17]: 100%; inhibition [18]: Active; Activity [19]: Dose-dependent effect; Activity [20]: Active; Activity [21]: 80%; Activity [22]: Dose-dependent effect; Activity [23]: 99%; Activity [24]: 131%; Activity [25]: 125%
NC(=O)C(=O)C(Cc1ccccc1)NC(=O)c1cccnc1-n1ccc(-c2ccccc2)n1 (configuration not stated) |  | 971 nM |  | 18 nM |  |  |  | Active |  |  | 39 nM | 
NC(=O)C(=O)C(Cc1ccccc1)NC(=O)c1cccnc1N1CCC(c2ccccc2)C1 (configuration not stated) |  |  |  | 125 nM |  |  |  |  | 1780 nM | 39 nM |  | 
NC(=O)C(=O)C(Cc1ccccc1)NC(=O)c1cccnc1-n1ccc(-c2cccc(C(F)(F)F)c2)n1 (configuration not stated) | Metabolite not detected | 5180 nM | > 500 | 40 nM | >300 | 28 | 17 | Active |  |  | 155 nM | 
